Compounds with a hit are over-represented: about 1.3% of the library has one in this group of screens.
Yeast growth inh: chemicals that inhibit yeast BB579 growth in restrictive medium (lifespan-shortening candidates). S. cerevisiae BB579 growth, OD615, 48 h. inhibition, % at 10 µM. 140,000 tested, 0.51% active;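 active = inhibition above a set limit, 3 SD over the mean compound inhibition, cut at about 44% in these data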
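Test system: DeaD yeast strain BB579 / Buffer or medium: restrictive glucose-based CSMM-D medium / Doses: single 10 µM dose / Schedule: 4 h cell preincubation, 48 h compound exposure, 30 °C humidified / Technique: culture absorbance at 615 nm / Controls: amphotericin B positive control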
Yeast life ext: yeast lifespan extension. 130,000 tested, 0.68% active. inhibition of the nicotinamide effect, % at 10 µM. AID 775. S. cerevisiae growth with nicotinamide, OD615; deaD strain in restrictive glucose medium;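 active = inhibition above a set limit, placed 3 SD over the median of all compounds, cut at about 26% in these data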;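 note: 0% = nicotinamide-treated wells and 100% = cells grown without nicotinamide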
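Test system – modified budding yeast, DeaD strain · Compound – single dose 10 µM compound, 0.25% DMSO · Times – culture preincubation 4 h, compound exposure 48 h, both 30 °C · Detection – optical density (absorbance) at 615 nm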
SDO1 yeast rescue: restores growth of sdo1-depleted yeast. 140,000 tested, 0.21% active. S. cerevisiae sdo1-depleted JHY4D growth rescue, OD600 30 h; stronger effect = higher value; pdr5 snq2 efflux-pump mutant strain. z-score at 10 µM;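 active = z-score above 3 at both the 24 hr and the 30 hr optical density reads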;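 note: z-score against mean and SD of all compound wells on the same plate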
Efa HMGR inh: E. faecalis class II HMG-CoA reductase inhibition; 190,000 tested, 0.41% active; purified E. faecalis HMGR, NADPH absorbance 340 nm kinetic; inhibition, % at 10 µM; AID 1066;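 active = inhibition above a set limit, the median over all tested compounds plus 3 SD, cut at about 9.5% in these data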;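 note: enzyme runs in reverse so mevalonate oxidation gives rising NADPH absorbance; 0% = complete reaction with DMSO and 100% = background rate lacking mevalonate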
Numbers without * were called inactive.

How did Cc1c(C(=O)O)cccc1-c1ccc(/C=N/Nc2ccc(Br)cc2)o1 do in these assays?
Yeast growth inh: 44*; Yeast life ext: -6; SDO1 yeast rescue: -0.81; Efa HMGR inh: -1

Results for OCCNc1nc(-c2ccccc2)nc2ccccc12 ?
Efa HMGR inh: 6

Results for CC(=O)[C@H]1[C@H](c2cccc(Cl)c2)C(C#N)(C#N)[C@@H]2c3ccccc3C=CN21 ?
Yeast growth inh: -39; Yeast life ext: 45*; SDO1 yeast rescue: -1.1; Efa HMGR inh: -1

What do the screens show for `CCc1ccc(CC2S/C(=C(\C#N)C(C)=O)NC2=O)cc1` (centres undefined)?
Yeast growth inh: -3; Yeast life ext: 44*; SDO1 yeast rescue: 2.7; Efa HMGR inh: -3

How did COCCOC(=O)c1c(NC(=O)CN2CCOCC2)sc(C(N)=O)c1C do in these assays?
Yeast growth inh: -11; Yeast life ext: -33; SDO1 yeast rescue: 0.51; Efa HMGR inh: 17*

How did CNc1nnc(-c2cc3cc(Cl)ccc3oc2=O)s1 do in these assays?
Yeast growth inh: 57*; Yeast life ext: -12; SDO1 yeast rescue: -0.58; Efa HMGR inh: 2

How did CN(C(=O)c1cccs1)c1ccc(OCC(=O)N2CCC(C(N)=O)CC2)cc1 do in these assays?
Efa HMGR inh: 1

How did S=C(NC1CC2CCC1C2)N1CCN(c2cccc(Cl)c2)CC1 (centres undefined) do in these assays?
Efa HMGR inh: 1

What do the screens show for `CC(OC(=O)CCCN1C(=O)c2ccccc2C1=O)C(=O)Nc1ncc(Cl)cc1Cl` (centres undefined)?
Yeast growth inh: -13; Yeast life ext: 30*; SDO1 yeast rescue: -0.57; Efa HMGR inh: 5

How did Cc1cccc(OCCCN2CCCCCC2)c1 do in these assays?
Yeast growth inh: -25; Yeast life ext: -14; SDO1 yeast rescue: -0.47; Efa HMGR inh: -5

Results for Cc1cccc(C(=O)NC(=S)NNC(=O)COc2ccc(Cl)cc2)c1 ?
Efa HMGR inh: 0

How did O=C(COc1ncnc2sccc12)N1CCN(C(=O)c2ccco2)CC1 do in these assays?
Efa HMGR inh: -1

How did CCOc1ccccc1NC(=O)N1CCC(NC(=O)c2cccc(C)c2)CC1 do in these assays?
Yeast growth inh: -57; Yeast life ext: -14; SDO1 yeast rescue: 1.1; Efa HMGR inh: -2

What do the screens show for `O=C1CN(C(=O)COC(=O)CNS(=O)(=O)/C=C/c2ccccc2)c2ccccc2N1`?
Efa HMGR inh: 0

How did CN1CCN(Cc2c(C#N)c3ccccc3n2C)CC1 do in these assays?
Yeast growth inh: -15; Yeast life ext: -7; SDO1 yeast rescue: 0.27; Efa HMGR inh: -6

What do the screens show for `C=CCOc1ccc(C2C(C(=O)c3ccco3)=C(O)C(=O)N2c2nnc(C)s2)cc1` (centres undefined)?
Efa HMGR inh: 4

What do the screens show for `Cc1ccccc1NC(=S)N(CCN1CCCCCC1)Cc1cccs1`?
Efa HMGR inh: 10*

What do the screens show for `O=C(COC(=O)c1ccc(F)c(S(=O)(=O)N2CCCCC2)c1)NCc1ccc(F)cc1`?
Efa HMGR inh: -4

How did S=c1sc2c(N3CCN(Cc4ccccc4)CC3)ncnc2n1-c1ccccc1 do in these assays?
Yeast growth inh: -20; Yeast life ext: -3; SDO1 yeast rescue: -1.6; Efa HMGR inh: -4

What do the screens show for `COc1ccc(C(=O)N/C(=C\c2ccc3c(c2)OCO3)C(=O)Nc2cccc(C(=O)O)c2)cc1`?
Efa HMGR inh: 1

How did O=C(CCc1ccccc1)NC(c1cccs1)c1cc(Cl)c2cccnc2c1O (centres undefined) do in these assays?
Efa HMGR inh: -3

How did CCC(Sc1ccccn1)C(=O)Nc1cccc([N+](=O)[O-])c1 (centres undefined) do in these assays?
Efa HMGR inh: 14*

What do the screens show for `COC(=O)c1c(-c2ccccc2)csc1NC(=O)CSc1ncnc2sc(C)c(C)c12`?
Yeast growth inh: -63; Yeast life ext: -1; SDO1 yeast rescue: 0.59; Efa HMGR inh: -5

Results for c1ccc(-c2nnsc2-c2nc3ccccc3[nH]2)cc1 ?
Efa HMGR inh: 12*

How did CCOC(=O)c1c(N)sc2c(OC)c(Br)ccc12 do in these assays?
Yeast growth inh: 95*; Yeast life ext: -23; SDO1 yeast rescue: -2.2; Efa HMGR inh: -7

How did O=C(C1=C[C@H](c2ccc(Br)cc2)C[C@H](OCCCCO)O1)N1CCN(Cc2ccccc2)CC1 do in these assays?
Efa HMGR inh: -7

How did Cc1cc(N2CCN(C(=O)c3ccco3)CC2)n2ncc(-c3ccccc3)c2n1 do in these assays?
Yeast growth inh: 98*; Yeast life ext: -16; SDO1 yeast rescue: -3.2; Efa HMGR inh: 2

What do the screens show for `CN1CCc2c(sc3c2C(=O)NC(c2ccccn2)N3)C1` (centres undefined)?
Yeast growth inh: -20; Yeast life ext: -3; SDO1 yeast rescue: 0.44; Efa HMGR inh: -2

Results for CCSc1ccccc1C(=O)n1nnc2ccccc21 ?
Yeast growth inh: -50; Yeast life ext: 60*; SDO1 yeast rescue: 0.59; Efa HMGR inh: -2

Results for COc1ccccc1CNC(=O)/C=C/c1ccc(Br)o1 ?
Efa HMGR inh: 2

What do the screens show for `Cc1cccc(OCCN2CSC(=S)N(C)C2)c1`?
Yeast growth inh: 67*; Yeast life ext: 8; SDO1 yeast rescue: -2.7; Efa HMGR inh: 0

Results for O=C(NC(NC(=S)Nc1ccccc1C(=O)O)C(Cl)(Cl)Cl)c1ccco1 (centres undefined) ?
Yeast growth inh: -32; Yeast life ext: 4; SDO1 yeast rescue: 1.1; Efa HMGR inh: -9

What do the screens show for `CC(C)CCOc1ccccc1C(N)=O`?
Efa HMGR inh: 9.7*

How did COc1cc(/C=N/NC(=O)c2ccncc2)ccc1OC(=O)c1ccc([N+](=O)[O-])cc1 do in these assays?
Yeast growth inh: -10; Yeast life ext: 44*; SDO1 yeast rescue: 0.42; Efa HMGR inh: -4

What do the screens show for `CC(Sc1cccc[n+]1[O-])C(=O)Nc1cccc([N+](=O)[O-])c1` (centres undefined)?
Efa HMGR inh: -3

How did Oc1ccc(N=Nc2cccc(Cl)c2)cc1C=Nc1ccc(N2CCOCC2)cc1 do in these assays?
Yeast growth inh: 79*; Yeast life ext: -7; SDO1 yeast rescue: -1.1; Efa HMGR inh: 7

How did Oc1c(Br)cc(Cl)cc1C=Nc1ccc(N2CCOCC2)cc1 do in these assays?
Efa HMGR inh: -6

What do the screens show for `COc1ccccc1-c1cc(C(F)(F)F)nc(S(=O)(=O)CCCC(=O)O)n1`?
Yeast growth inh: -61; Yeast life ext: 29; SDO1 yeast rescue: -0.4; Efa HMGR inh: 12*

What do the screens show for `O=C(NCC(=O)N(Cc1cccs1)C(C(=O)NC1CCCC1)c1ccncc1)c1ccco1` (centres undefined)?
Yeast growth inh: -60; Yeast life ext: -9; SDO1 yeast rescue: 0.72; Efa HMGR inh: 33*

How did CC(=O)Nc1ccc(S(=O)(=O)Nc2nc3ccc(C)cc3s2)cc1 do in these assays?
Yeast growth inh: 10; Yeast life ext: -4; SDO1 yeast rescue: 0.9; Efa HMGR inh: 1

How did CC1=C/C(=N\OS(=O)(=O)c2ccccc2)C(C(C)C)=CC1=O do in these assays?
Yeast growth inh: 100*; Yeast life ext: -12; SDO1 yeast rescue: -2.2; Efa HMGR inh: -3

Results for O=C1CNC(=O)/C1=C/c1ccccc1 ?
Yeast growth inh: -52; Yeast life ext: 29*; SDO1 yeast rescue: 0.8; Efa HMGR inh: -2

From PubChem
